Data on twelve molecules can be found in ChEMBL document CHEMBL1137695, “Towards an efficient prodrug of the alkylating metabolite monomethyltriazene: synthesis and stability of N-acylamino acid derivatives of triazenes” (Eur J Med Chem, 2009).

The nature of data set [1]: Stability in phosphate buffer assessed as half life at pH 7.7 by HPLC. The class given is physicochemical. In a few lines:
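Incubation at 37 °C in 0.066 M pH 7.7 isotonic phosphate buffer. Samples injected directly onto HPLC (acetonitrile:water 20:80 to 50:50, detection 290 nm). Half-life calculated from decline in substrate concentration; mean of at least 2 determinations ± SD.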

A short description of data set [2]: Octanol-phosphate buffer partition coefficient at pH 7.4 by HPLC. The class given is physicochemical. The procedure, abridged: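 Octanol and pH 7.4 phosphate buffer, each pre-saturated with the other, at 25 °C. Compound dissolved in octanol, then shaken with buffer for 30 min to equilibrium. Each phase analysed separately by HPLC (acetonitrile:water 20:80 to 50:50, 290 nm). P taken as ratio of octanol to buffer peak areas. Mean of at least 3 determinations ± SD.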

Data set [3] in a line: Stability in 80% human plasma assessed as half life by HPLC. The class given is ADME, cell-free. The procedure, abridged: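 Plasma pooled from seven healthy donors, stored at −18 °C. Incubation at 37 °C in 80% plasma diluted with 0.066 M pH 7.4 isotonic phosphate buffer. Aliquots taken over time, diluted with acetonitrile, centrifuged, supernatant analysed by HPLC at 290 nm. t1/2 fitted from substrate loss; mean of at least 3 determinations ± SD.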

Broadly, the half-life is the time in which the quantity being followed falls by half. As usually defined, the logD is the decadic logarithm of the distribution of all forms, ionised or not, between an organic phase and buffer at a given pH.

`CC(=O)N[C@@H](C)C(=O)N(C)/N=N/c1ccc(Br)cc1`: the half-life in data set [1] was 1530 min; in data set [3] it was 342 min. Moreover, the logD in data set [2] was 2.8.

Turning to `CC(=O)N[C@@H](C)C(=O)N(C)/N=N/c1ccc(C)cc1`, the half-life in data set [1] was 2790 min; in data set [3] it was 906 min. For the same molecule, the logD in data set [2] was 2.45.

For `CCC(=O)N[C@@H](C)C(=O)N(C)/N=N/c1ccc(C#N)cc1`, the half-life in data set [1] is 606 min; in data set [3], 78 min. The logD in data set [2] was found to be 1.87.

As to `CC(=O)NCC(=O)N(C)/N=N/c1ccc(C#N)cc1`, the results for the half-life in data set [1] and in data set [3] were 456 min and 72 min, respectively. The molecule further returned a logD in data set [2] of 1.1.

Consider `CCOC(=O)c1ccc(/N=N/N(C)C(=O)[C@H](C)NC(C)=O)cc1`, for which the half-life was 942 min in data set [1] and 276 min in data set [3]. Moreover, the pH-dependent lipophilicity (logD) in data set [2] came out at 2.52.

`CCCC(=O)N[C@@H](C)C(=O)N(C)/N=N/c1ccc(C#N)cc1`: the half-life in data set [1] is 546 min; in data set [3], 66 min. This molecule gave a logD in data set [2] of 2.28.

For the molecule `CC(=O)N[C@@H](Cc1ccccc1)C(=O)N(C)/N=N/c1ccc(C#N)cc1`, the half-life in data set [1] is 834 min; in data set [3], 144 min. The molecule also yielded a logD in data set [2] of 2.76.

`CC(=O)N[C@@H](C)C(=O)N(C)/N=N/c1ccc(C(C)=O)cc1`: the half-life in data set [1] was 834 min; in data set [3] it was 138 min. In data set [2], this molecule showed a logD of 1.51.

Regarding `CC(=O)N[C@@H](C)C(=O)N(C)/N=N/c1ccc(C(N)=O)cc1`, the half-life in data set [1] is 1100 min; in data set [3], 456 min. In data set [2], the logD was 0.69.

Regarding `C[C@H](NC(=O)c1ccccc1)C(=O)N(C)/N=N/c1ccc(C#N)cc1`, the half-life in data set [1] is 552 min; in data set [3], 96 min. The molecule further came in with a logD in data set [2] of 3.04.

In the case of `CC(=O)N[C@H](C(=O)N(C)/N=N/c1ccc(C#N)cc1)C(C)C`, the half-life in data set [1] was 5060 min; in data set [3], 342 min. Further, the logD in data set [2] was 2.18.

For `CC(=O)N[C@@H](C)C(=O)N(C)/N=N/c1ccc(C#N)cc1`, the half-life was 588 min in data set [1] and 60 min in data set [3]. In data set [2], this molecule registered a logD of 1.41.
